# ChEMBL document CHEMBL1123547, “Structure-activity relationship of novel oligopeptide antiviral and antitumor agents related to netropsin and distamycin” (1986)
# Columns and labels:
# Type in all cases: functional
# [1] = tested on: Vesicular stomatitis virus; assay: Evaluation for antiviral activity against vesion stomatitis virus in primary rabbit kidney cell culture
# Summary of the method: (§1)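 Primary rabbit kidney cell cultures infected with virus; the endpoint is the compound concentration that reduces virus-induced cytopathogenicity by 50%.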
# Human alphaherpesvirus 2 = assay: Evaluation for antiviral activity against herpes simplex virus type 2 (strain G) in primary rabbit kidney cell culture; summary of the method: as §1
# Vaccinia virus = assay: Evaluation for antiviral activity against vaccinia virus in primary rabbit kidney cell culture; conditions: Orthopoxvirus vaccinia; summary of the method: as §1
# FM3A = assay: Evaluation for its inhibitory effect on proliferation of murine mammary carcinoma (FM3A) cells; conditions: Mus musculus, read-out: ID50 (the source's name)
# Homo sapiens [2] = species on record: Homo sapiens; assay: Evaluation for its inhibitory effect on proliferation of human lymphoblast Raji cells; conditions: read-out: ID50 (the source's name)
# Homo sapiens [3] = species on record: Homo sapiens; assay: Evaluation for its inhibitory effect on proliferation of human lymphoblast namalva cells; conditions: read-out: ID50 (the source's name)
# L1210 = assay: Evaluation for its inhibitory effect on proliferation of murine leukemia L1210 cells; conditions: Mus musculus, read-out: ID50 (the source's name)
# Human alphaherpesvirus 1 = assay: Evaluation for antiviral activity against herpes simplex virus type 1 (strain KOS) in primary rabbit kidney cell culture; summary of the method: as §1
# Oryctolagus cuniculus = species on record: Oryctolagus cuniculus; assay: Evaluation for antiviral activity in primary rabbit kidney cell culture; conditions: read-out: Min cytotoxic concentration
SMILES,MIC [1] [µg/mL],MIC (Human alphaherpesvirus 2) [µg/mL],MIC (Vaccinia virus) [µg/mL],IC50 (FM3A) [µg/mL],IC50 (Homo sapiens [2]) [µg/mL],IC50 (Homo sapiens [3]) [µg/mL],IC50 (L1210) [µg/mL],MIC (Human alphaherpesvirus 1) [µg/mL],MCC (Oryctolagus cuniculus) [µg/mL]
Cn1cc(NC(=O)c2nc(NC(=O)CNC(=N)N)cn2C)nc1C(=O)NCCC(=N)N.O=S(=O)(O)O,> 400,> 400,300,> 500,316,261,238,> 400,> 400
Cn1cc(NC(=O)CNC(=N)N)cc1C(=O)Nc1cn(C)c(C(=O)NCCC(=N)N)n1.O=S(=O)(O)O,≥ 200,≥ 200,40,> 100,> 100,> 100,> 100,≥ 200,200
Cl.Cn1cc(NC(=O)c2cc(N)cn2C)cc1C(=O)NCCC(=N)N,≥ 400,150,20,327,43,36,276,150,400
Nc1ccnc2c1ncn2[C@@H]1C[C@H](CO)[C@@H](O)[C@H]1O,–,≥ 400,0.3,–,–,–,–,200,> 400
Cl.Cl.Cn1cc(NC(=O)c2cc(NC(=O)c3cc(NC=O)cn3C)cn2C)cc1C(=O)NCCC(=N)N,≥ 200,70,0.2,31,24,22,27,70,200
Cn1cc(NC(=O)c2cc(NC(=O)C[N+](C)(C)C)cn2C)cc1C(=O)NCCC(=N)N.[Cl-],> 400,> 200,20,> 1000,504,–,543,> 200,≥ 400
CC[N+](CC)(CC)CC(=O)Nc1cc(C(=O)Nc2cc(C(=O)NCCC(=N)N)n(C)c2)n(C)c1.[Cl-],> 400,300,300,334,252,180,222,300,> 400
Cl.Cn1cc(NC(=O)c2nc(NC(=O)c3nc(NC(=O)CNC(=N)N)cn3C)cn2C)nc1C(=O)NCCC(=N)N,≥ 100,≥ 100,≥ 100,46,52,100,42,≥ 100,100
Cl.Cn1cc(NC(=O)c2nc(NC(=O)CNC(=N)N)cn2C)cc1C(=O)NCCC(=N)N,> 400,> 400,40,> 100,> 100,> 100,> 100,> 400,> 400
Nc1ncnc2c1ncn2C[C@H](O)CO [(S)-DHPA],20,> 400,70,–,–,–,–,> 400,> 400
Cl.Cn1cc(NC(=O)c2cc(NC(=O)c3cc(N)cn3C)cn2C)cc1C(=O)NCCC(=N)N [DEFORMYLDISTAMYCIN],≥ 100,≥ 100,7,454,32,29,174,≥ 100,100
Cl.Cn1cc(NC(=O)c2cc(NC(=O)CNC(=N)N)cn2C)cc1C(=O)NCCC(=N)N [NETROPSIN CHLORIDE],≥ 40,≥ 40,2,321,139,103,245,≥ 40,40
NC(=O)c1ncn([C@@H]2O[C@H](CO)[C@@H](O)[C@H]2O)n1 [RIBAVIRIN],200,> 400,30,–,–,–,–,> 400,> 400
Nc1ncnc2c1ccn2[C@@H]1O[C@H](CO)[C@@H](O)[C@H]1O [TUBERCIDIN],–,≥ 0.4,0.07,–,–,–,–,≥ 0.4,0.4
